The source of these data is ChEMBL document CHEMBL3351371, “Design and synthesis of phenolic hydrazide hydrazones as potent poly(ADP-ribose) glycohydrolase (PARG) inhibitors” (Bioorg Med Chem Lett, 2014).

Chain of Poly(ADP-ribose) glycohydrolase (Q9QYM2 whole entry, the tested form may be a part): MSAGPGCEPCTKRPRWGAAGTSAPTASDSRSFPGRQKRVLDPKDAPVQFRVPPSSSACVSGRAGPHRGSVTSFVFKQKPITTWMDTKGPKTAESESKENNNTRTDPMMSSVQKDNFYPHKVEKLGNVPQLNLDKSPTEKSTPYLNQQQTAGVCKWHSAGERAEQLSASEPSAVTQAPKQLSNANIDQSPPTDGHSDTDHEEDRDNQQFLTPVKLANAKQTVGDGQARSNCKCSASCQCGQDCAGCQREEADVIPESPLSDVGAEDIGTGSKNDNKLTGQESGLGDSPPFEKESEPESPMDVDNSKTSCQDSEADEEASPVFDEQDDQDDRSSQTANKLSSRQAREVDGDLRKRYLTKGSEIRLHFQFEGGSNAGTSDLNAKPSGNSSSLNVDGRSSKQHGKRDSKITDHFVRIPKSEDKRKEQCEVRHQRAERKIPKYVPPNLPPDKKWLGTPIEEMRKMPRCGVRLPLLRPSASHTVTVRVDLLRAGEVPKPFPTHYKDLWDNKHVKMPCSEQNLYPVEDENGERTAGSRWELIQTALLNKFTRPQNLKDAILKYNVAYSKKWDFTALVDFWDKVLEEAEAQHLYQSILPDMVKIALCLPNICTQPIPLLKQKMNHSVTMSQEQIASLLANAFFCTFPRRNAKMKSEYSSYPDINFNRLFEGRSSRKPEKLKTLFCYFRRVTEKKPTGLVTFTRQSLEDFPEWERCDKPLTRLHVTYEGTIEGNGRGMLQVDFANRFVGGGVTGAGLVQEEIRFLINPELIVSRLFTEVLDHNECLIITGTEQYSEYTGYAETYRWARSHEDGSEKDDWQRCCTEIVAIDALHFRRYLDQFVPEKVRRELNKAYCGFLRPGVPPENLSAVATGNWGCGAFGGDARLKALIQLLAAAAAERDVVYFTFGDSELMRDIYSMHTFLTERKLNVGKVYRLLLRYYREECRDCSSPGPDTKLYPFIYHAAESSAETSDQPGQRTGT

The assay concerns the target Poly(ADP-ribose) glycohydrolase (Rattus norvegicus, UniProt Q9QYM2). The experiment in a line: Inhibition of rat testis GST-tagged PARG catalytic activity after 30 mins using [32P]poly(ADP-ribose) by radioassay. Summed up:
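Recombinant rat PARG (from testis cDNA) expressed in E. coli as GST fusion (GST-RPG, 136 kDa), 15 ng per reaction. Compound in DMSO added to 4 μM [32P]poly(ADP-ribose) in 20 mM potassium phosphate pH 7.5, 50 mM KCl, 10 mM 2-mercaptoethanol; 37 °C, 30 min; stopped with 1% SDS (final). PEI-cellulose TLC (0.1 M LiCl/3 M AcOH/3 M urea), imaging-plate radioactivity; activity from fraction of degradation products.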
On to `O=C(CCCC(=O)N/N=C/c1ccc(O)c(O)c1O)N/N=C/c1ccc(O)c(O)c1O`, for which it took 13.9 µM to reach half-maximal inhibition (IC50).

For the compound `O=C(N/N=C/c1cccc(O)c1O)c1ccc(C(=O)N/N=C/c2cccc(O)c2O)cc1`, the IC50 – broadly, the concentration that inhibits the measured activity by half – was > 75 µM.

For `O=C(N/N=C/c1ccc(O)cc1O)c1ccc(C(=O)N/N=C/c2ccc(O)cc2O)cc1`, the 50% inhibitory concentration (IC50) was > 75 µM.

As to `O=C(N/N=C/c1ccc(O)c(O)c1)c1ccc(C(=O)N/N=C/c2ccc(O)c(O)c2)cc1`, the IC50 was > 75 µM.

With `O=C(N/N=C/c1ccc(O)c(O)c1O)c1ccc(C(=O)N/N=C/c2ccc(O)c(O)c2O)cc1`, the concentration for half-maximal inhibition (IC50) was 1 µM.

As for `O=C(N/N=C/c1cc(O)c(O)c(O)c1)c1ccc(C(=O)N/N=C/c2cc(O)c(O)c(O)c2)cc1`, the IC50 amounted to 2.1 µM.

The compound `O=C(N/N=C/c1c(O)cc(O)cc1O)c1ccc(C(=O)N/N=C/c2c(O)cc(O)cc2O)cc1` came in with an IC50 of 9.9 µM.

Turning to `O=C(N/N=C/c1cccc(O)c1O)c1cccc(C(=O)N/N=C/c2cccc(O)c2O)c1`, the 50% inhibitory concentration (IC50) was 14.8 µM.

`O=C(N/N=C/c1ccc(O)cc1O)c1cccc(C(=O)N/N=C/c2ccc(O)cc2O)c1` yielded an IC50 of 40.1 µM.

`O=C(N/N=C/c1ccc(O)c(O)c1)c1cccc(C(=O)N/N=C/c2ccc(O)c(O)c2)c1` displayed an IC50 of 19.2 µM.

As to `O=C(N/N=C/c1ccc(O)c(O)c1O)c1cccc(C(=O)N/N=C/c2ccc(O)c(O)c2O)c1`, inhibition was half-maximal at 3.1 µM (IC50).

With `O=C(N/N=C/c1cc(O)c(O)c(O)c1)c1cccc(C(=O)N/N=C/c2cc(O)c(O)c(O)c2)c1`, half-maximal inhibition (IC50) required 3.2 µM.

In turn, `O=C(N/N=C/c1c(O)cc(O)cc1O)c1cccc(C(=O)N/N=C/c2c(O)cc(O)cc2O)c1` returned a half-maximal inhibitory concentration (IC50) of 18.8 µM.

`O=C(N/N=C/c1ccc(O)c(O)c1O)C(=O)N/N=C/c1ccc(O)c(O)c1O` registered a half-inhibitory concentration (IC50) of 3.1 µM.

Turning to `O=C(N/N=C/c1cc(O)c(O)c(O)c1)C(=O)N/N=C/c1cc(O)c(O)c(O)c1`, the IC50 is 2.8 µM.

`O=C(CC(=O)N/N=C/c1ccc(O)c(O)c1O)N/N=C/c1ccc(O)c(O)c1O` had a 50% inhibitory concentration (IC50) of 1.6 µM.

On to `O=C(CC(=O)N/N=C/c1cc(O)c(O)c(O)c1)N/N=C/c1cc(O)c(O)c(O)c1`, for which the IC50 was determined as 15.4 µM.

For `O=C(CCC(=O)N/N=C/c1ccc(O)c(O)c1O)N/N=C/c1ccc(O)c(O)c1O`, the 50% inhibitory concentration (IC50) was found to be 9.8 µM.

In the case of `O=C(CCC(=O)N/N=C/c1cc(O)c(O)c(O)c1)N/N=C/c1cc(O)c(O)c(O)c1`, the IC50 is 8.2 µM.

Regarding `O=C(CCCC(=O)N/N=C/c1cc(O)c(O)c(O)c1)N/N=C/c1cc(O)c(O)c(O)c1`, 27.4 µM corresponded to half-maximal inhibition (IC50).

`O=C(O[C@H]1[C@H](O)[C@@H](CO)OC(O)[C@@H]1O)c1cc(O)c(O)c(O)c1` (stereo partly drawn) displayed a half-inhibitory concentration (IC50) of 0.95 µM.

For the compound `O=C(O)CCN1C(=O)/C(=C2\C(=O)c3cc(Br)ccc3N2Cc2c(Cl)cccc2Cl)SC1=S`, the concentration for half-maximal inhibition (IC50) amounted to 2.9 µM.

In turn, `Nc1ncnc2c1ncn2[C@@H]1O[C@H](CO[P@](=O)(O)O[P@@](=O)(O)OC[C@H]2NC[C@H](O)[C@@H]2O)[C@@H](O)[C@H]1O` [ADENOSINE DIPHOSPHATE (HYDROXYMETHYL)PYRROLIDINEDIOL] had an IC50 of 0.1 µM.
